Results reported in ChEMBL document CHEMBL4266059, “Synthesis of Cyanoenone-Modified Diterpenoid Analogs as Novel Bmi-1-Mediated Antitumor Agents” (ACS Med Chem Lett, 2018).
The source made the active and inactive calls. The rule behind the calls is not given here.

Key:
[1] = tested on: HCT-116; test: Antiproliferative activity against human HCT116 cells after 72 hrs by SRB assay; assay type: functional, cell-based; conditions: HCT-116, 72 h
[2] = tested on: HT-29; test: Antiproliferative activity against human HT-29 cells after 72 hrs by SRB assay; assay type: functional, cell-based; conditions: HT-29, 72 h
[3] = tested on: HCT-8; test: Antiproliferative activity against human HCT8 cells after 72 hrs by SRB assay; assay type: functional, cell-based; conditions: HCT-8, 72 h
[4] = Antiproliferative activity against HAF after 72 hrs by SRB assay; parameters: species or system Homo sapiens
[5] = Selectivity index, ratio of IC50 for HAF to IC50 for human HCT116 cells; assay type: toxicity; conditions: HAF cells versus HCT116 cells, read-out: Ratio IC50
[6] = Selectivity index, ratio of IC50 for HAF to IC50 for human HT-29 cells; assay type: toxicity; conditions: HAF cells versus HT-29 cells, read-out: Ratio IC50
[7] = Selectivity index, ratio of IC50 for HAF to IC50 for human HCT8 cells; assay type: toxicity; conditions: HAF cells versus HCT8 cells, read-out: Ratio IC50
[8] = tested on: HCT-116; test: Inhibition of Bmi1 protein expression in human HCT116 cells after 8 hrs by Western blot analysis; assay type: functional, cell-based
[9] = tested on: HCT-116; test: Effect on total H2A protein expression in human HCT116 cells at 0.5 to 4 uM after 8 hrs by Western blot analysis; assay type: functional, cell-based
In short: (§1)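 HCT116 cells treated with test agents at the indicated concentrations for 8 h. Bmi-1, H2A-K119 ubiquitinated H2A (ub-H2A), total H2A and Ring1b detected by Western blot.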

[10] = tested on: HCT-116; test: Effect on total Ring1b protein expression in human HCT116 cells at 0.5 to 4 uM after 8 hrs by Western blot analysis; assay type: functional, cell-based; in short: as §1
[11] = biological target: T1, Polycomb complex protein BMI-1 (Homo sapiens) (UniProt P35226); test: Inhibition of Bmi1 in human HCT116 cells assessed as reduction in H2A-K119Ub level after 8 hrs by Western blot analysis; assay type: cell-based; in short: as §1
T1 sequence (whole entry): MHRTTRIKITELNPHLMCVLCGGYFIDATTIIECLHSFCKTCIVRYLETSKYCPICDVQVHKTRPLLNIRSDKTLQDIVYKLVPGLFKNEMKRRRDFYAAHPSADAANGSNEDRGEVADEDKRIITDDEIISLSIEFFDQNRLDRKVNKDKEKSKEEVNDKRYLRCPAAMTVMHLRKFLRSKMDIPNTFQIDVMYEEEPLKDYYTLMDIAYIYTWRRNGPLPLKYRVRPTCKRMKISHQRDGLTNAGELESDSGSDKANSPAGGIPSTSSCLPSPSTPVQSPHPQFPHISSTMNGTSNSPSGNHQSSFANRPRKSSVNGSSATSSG

[12] = tested on: HCT-116; test: Antimigratory activity against human HCT116 cells after 24 hrs by crystal violet staining based transwell migration assay; assay type: functional, cell-based
In short: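 HCT116 cells were tested for migration through a transwell chamber at 0.5 and 1 μM, compared against an untreated (0 μM) control. Significance was assessed versus that control.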

[13] = tested on: HCT-116; test: Inhibition of colony formation in human HCT116 cells at 0.1 to 0.4 uM after 7 days by crystal violet staining based assay; assay type: functional, cell-based
[14] = tested on: HCT-116; test: Inhibition of cancer stem cell proliferation in human HCT116 cells assessed as CD133/CD44-positive cell population at 1 uM after 48 hrs by flow cytometry (reference value: 85.1 to 86.6%); assay type: functional; parameters: scale not given: the % may be the effect or the level left
[15] = tested on: HCT-116; test: Induction of apoptosis in human HCT116 cells at 1 uM after 48 hrs by Annexin V/propidium iodide staining based flow cytometry relative to control; assay type: functional
[16] = tested on: HCT-116; test: Antitumor activity against human HCT116 cells xenografted in nude mouse assessed as tumor growth inhibition at 10 mg/kg/day, ip for 18 days; assay type: functional, organism-based
In short: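 Nude mice bearing subcutaneous HCT116 tumors, randomized four groups (n = 6 each), including a DMSO vehicle group. Dosing was intraperitoneal once daily for 18 days, then sacrifice. Removed tumors were weighed and tumor volume recorded, and body weight was followed. Significance was tested versus vehicle control.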

[17] = tested on: Mus musculus; test: Toxicity in nude mouse xenografted with human HCT116 cells assessed as change in body weight at 10 mg/kg/day, ip for 18 days; assay type: organism-based; conditions: in vivo, 432 h
[18] = tested on: HCT-116; test: Antitumor activity against human HCT116 cells xenografted in nude mouse assessed as reduction in Ki67 expression in tumor at 10 mg/kg/day, ip for 18 days by IHC analysis; assay type: functional, organism-based
In short: (§2)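 Subcutaneous HCT116 xenografts in nude mice, randomized into groups of n = 6. Dosing was daily intraperitoneal injection for 18 days with DMSO as vehicle control. Mice were then sacrificed, and excised tumors were stained by immunohistochemistry for Ki67 and Bmi-1, compared with vehicle-treated controls.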

[19] = tested on: Mus musculus; test: Decrease in Bmi1 expression in tumors of nude mouse xenografted with human HCT116 cells at 10 mg/kg/day, ip for 18 days by IHC analysis; assay type: functional, organism-based; in short: as §2
[20] = tested on: HCT-116; test: Potency index, ratio of PTC-209 IC50 to compound IC50 for antiproliferative activity against human HCT116 cells; assay type: functional

SMILES	IC50 [1] [nM]	IC50 [2] [nM]	IC50 [3] [nM]	IC50 [4] [nM]	selectivity ratio [5]	selectivity ratio [6]	selectivity ratio [7]	also measured
COc1cc2c(cc1C(=O)NCC(=O)O)CC[C@H]1C(C)(C)C(=O)C(C#N)=C[C@]21C	> 50000	–	–	–	–	–	–	–
COc1cc2c(cc1C(=O)NCc1ccc(OC(F)(F)F)cc1)CC[C@H]1C(C)(C)C(=O)C(C#N)=C[C@]21C	1040	1370	1600	5190	3.2 to 5	3.2 to 5	3.2 to 5	–
COc1cc2c(cc1C(=O)Nc1ccc(C(C)=O)cc1)CC[C@H]1C(C)(C)C(=O)C(C#N)=C[C@]21C	2100	–	–	–	–	–	–	inhibition [8]: Active
COc1cc2c(cc1C(=O)NNc1ccc(OC(F)(F)F)cc1)CC[C@H]1C(C)(C)C(=O)C(C#N)=C[C@]21C	900	1620	1310	4550	2.8 to 5	2.8 to 5	2.8 to 5	–
COc1cc2c(cc1C(=O)Nc1ccc(N)cc1)CC[C@H]1C(C)(C)C(=O)C(C#N)=C[C@]21C	750	–	–	–	–	–	–	–
COc1cc2c(cc1C(=O)Nc1cccc(OC(F)(F)F)c1)CC[C@H]1C(C)(C)C(=O)C(C#N)=C[C@]21C	430	560	580	3570	6.2 to 8.3	6.2 to 8.3	6.2 to 8.3	–
COc1cc2c(cc1C(=O)Nc1ccc(OC(F)(F)F)cc1)CC[C@H]1C(C)(C)C(=O)C=C[C@]21C	4560	4090	5670	17100	3 to 3.8	3 to 3.8	3 to 3.8	inhibition [8]: inactive
COC(=O)c1ccc(NC(=O)c2cc3c(cc2OC)[C@@]2(C)C=C(C#N)C(=O)C(C)(C)[C@@H]2CC3)cc1	690	–	–	–	–	–	–	–
COc1cc2c(cc1C(=O)Nc1ccccc1)CC[C@H]1C(C)(C)C(=O)C(C#N)=C[C@]21C	760	–	–	–	–	–	–	–
CCOc1ccc(NC(=O)c2cc3c(cc2OC)[C@@]2(C)C=C(C#N)C(=O)C(C)(C)[C@@H]2CC3)cc1	820	–	–	–	–	–	–	–
COc1cc2c(cc1C(=O)O)CC[C@H]1C(C)(C)C(=O)C(C#N)=C[C@]21C	> 50000	–	–	–	–	–	–	–
COc1cc2c(cc1C(=O)Nc1ccc(C#N)cc1)CC[C@H]1C(C)(C)C(=O)C(C#N)=C[C@]21C	570	–	–	–	–	–	–	–
CC1(C)C(=O)C(C#N)=C[C@]2(C)c3cc(O)c(C(=O)Nc4ccc(OC(F)(F)F)cc4)cc3CC[C@@H]12	2000	2380	3060	13800	4.5 to 6.9	4.5 to 6.9	4.5 to 6.9	inhibition [8]: inactive
CNC(=O)c1cc2c(cc1OC)[C@@]1(C)C=C(C#N)C(=O)C(C)(C)[C@@H]1CC2	8540	–	–	–	–	–	–	–
COc1cc(Br)c(Nc2nc(-c3c(C)nc4ncccn34)cs2)c(Br)c1	650	610	590	1030	1.6 to 1.7	1.6 to 1.7	1.6 to 1.7	Activity [9]: inactive; Activity [10]: inactive; inhibition [8]: Dose-dependent effect; IC50 ([8]; HCT-116, 8 h): 700 nM; inhibition [11]: Dose-dependent effect; Activity [12]: Dose-dependent effect; inhibition [13]: Active; Activity [14]: 79.7%; Activity [15]: 14.74%; TGI [16]: Active; Activity [17]: Non-Toxic; Activity [18]: Active; Activity [19]: Active
COc1cc2c(cc1C(=O)Nc1ccc(C(N)=O)cc1)CC[C@H]1C(C)(C)C(=O)C(C#N)=C[C@]21C	850	–	–	–	–	–	–	–
C=CCOc1ccc(NC(=O)c2cc3c(cc2OC)[C@@]2(C)C=C(C#N)C(=O)C(C)(C)[C@@H]2CC3)cc1	560	–	–	–	–	–	–	–
COC(=O)[C@]12CCC(C)(C)C[C@H]1[C@H]1C(=O)C=C3[C@@]4(C)C=C(C#N)C(=O)C(C)(C)[C@@H]4CC[C@@]3(C)[C@]1(C)CC2 [BARDOXOLONE METHYL]	250	280	290	2100	7.2 to 8.4	7.2 to 8.4	7.2 to 8.4	inhibition [8]: Active
COc1cc2c(cc1C(=O)Nc1ccc(OC(F)(F)F)cc1)CC[C@H]1C(C)(C)C(=O)C(C#N)=C[C@]21C	300	540	600	3220	5.4 to 10.7	5.4 to 10.7	5.4 to 10.7	Ratio IC50 [20]: 2
COc1cc2c(cc1C(=O)Nc1ccc(C(F)(F)F)cc1)CC[C@H]1C(C)(C)C(=O)C(C#N)=C[C@]21C	320	–	–	–	–	–	–	–
COc1cc2c(cc1C(=O)Nc1ccc(Br)cc1)CC[C@H]1C(C)(C)C(=O)C(C#N)=C[C@]21C	530	–	–	–	–	–	–	–
COc1cc2c(cc1C(=O)Oc1ccccc1)CC[C@H]1C(C)(C)C(=O)C(C#N)=C[C@]21C	1310	–	–	–	–	–	–	–
COc1cc2c(cc1C(=O)Nc1ccc(Cl)cc1)CC[C@H]1C(C)(C)C(=O)C(C#N)=C[C@]21C	670	–	–	–	–	–	–	–
